The text below walks through data of ChEMBL document CHEMBL1125528, “Synthesis and pharmacological evaluation of enantiomerically pure 4-deoxy-4-fluoromuscarines” (J Med Chem, 1992).

In assay [1] the target is Muscarinic acetylcholine receptor M3 (Cavia porcellus) (UniProt Q8VH26). Briefly: In vitro potency at muscarinic M3 receptors of guinea pig ileum. The class given is functional, tissue-based.
The target in assay [2] is T1, Muscarinic acetylcholine receptor M2 (Homo sapiens) (UniProt P08172).
T1 sequence (whole entry): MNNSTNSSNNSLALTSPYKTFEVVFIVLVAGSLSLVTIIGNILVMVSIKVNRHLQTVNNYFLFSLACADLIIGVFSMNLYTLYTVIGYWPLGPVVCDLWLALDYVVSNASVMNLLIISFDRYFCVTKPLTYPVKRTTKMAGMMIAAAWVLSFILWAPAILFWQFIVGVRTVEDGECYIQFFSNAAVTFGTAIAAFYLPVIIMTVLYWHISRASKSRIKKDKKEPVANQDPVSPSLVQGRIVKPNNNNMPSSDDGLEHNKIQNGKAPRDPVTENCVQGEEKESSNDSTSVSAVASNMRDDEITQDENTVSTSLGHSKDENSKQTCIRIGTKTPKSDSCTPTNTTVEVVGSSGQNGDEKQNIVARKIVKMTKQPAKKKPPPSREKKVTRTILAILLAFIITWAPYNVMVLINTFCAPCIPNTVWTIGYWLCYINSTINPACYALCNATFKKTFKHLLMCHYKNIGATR
In words: In vitro potency at muscarinic M2 receptors of guinea pig heart relative to muscarine. The class given is functional. The note with it: Cavia porcellus; target entry is the homologue from another species.

Assay [3] deals with T1, Muscarinic acetylcholine receptor M2 (Homo sapiens). Briefly: In vitro potency at muscarinic M2 receptors of guinea pig heart(atria force). Type of assay: functional. To be noted: Cavia porcellus; target entry is the homologue from another species.
Assay [4] has as its target Muscarinic acetylcholine receptor M3 (Cavia porcellus) (UniProt Q8VH26). In words: In vitro potency at muscarinic M3 receptors of guinea pig bladder. Type of assay: functional. The gist of the method: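 Guinea pig bladder longitudinal strip (2 mm wide, urethra to apex) in ileum PSS at 37 °C with isometric recording; 30 min equilibration, then the ileum protocol.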
Assay [5] has the same target. Briefly: In vitro potency at muscarinic M3 receptors of guinea pig bladder relative to muscarine.. Type of assay: functional.
Assay [6] deals with T2, Muscarinic acetylcholine receptor M1 (Homo sapiens) (UniProt P11229).
T2 sequence (whole entry): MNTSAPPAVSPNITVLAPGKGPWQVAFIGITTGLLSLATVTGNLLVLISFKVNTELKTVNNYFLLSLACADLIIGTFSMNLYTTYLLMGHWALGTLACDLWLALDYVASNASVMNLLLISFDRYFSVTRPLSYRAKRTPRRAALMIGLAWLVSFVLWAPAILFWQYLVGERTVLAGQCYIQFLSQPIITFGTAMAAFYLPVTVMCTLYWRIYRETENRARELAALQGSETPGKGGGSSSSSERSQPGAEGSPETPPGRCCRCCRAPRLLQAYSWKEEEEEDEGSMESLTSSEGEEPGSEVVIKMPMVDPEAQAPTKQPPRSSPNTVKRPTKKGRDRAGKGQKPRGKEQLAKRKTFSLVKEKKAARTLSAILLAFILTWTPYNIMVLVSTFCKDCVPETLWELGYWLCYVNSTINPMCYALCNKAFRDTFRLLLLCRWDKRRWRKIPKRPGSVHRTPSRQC
Briefly: Potency at ganglionic M1 receptors mediating tachycardia to increase the heart rate in pithed rat. Type of assay: functional, tissue-based. The gist of the method:
(§1)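 Pithed rats, artificially respired at 60 cycles/min, 1 mL/100 g, with heparin 150 IU/kg iv, at about 37 °C. Heart rate came from the carotid pressure pulse after at least 30 min stabilisation. Agonists in 0.9% saline were given iv at 0.1 mL/100 g, one curve per preparation. ED50 was read graphically. Antagonists (pirenzepine 50 µg/kg, methoctramine 300 µg/kg iv) were given 20 min beforehand.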

Assay [7] addresses Muscarinic acetylcholine receptor M3 (Cavia porcellus) (UniProt Q8VH26). Briefly: Affinity for muscarinic receptors in guinea pig bladder relative to muscarine.
For assay [8] the target is unchanged. In words: Dissociation constant at muscarinic M3 receptors of guinea pig bladder.
For assay [9], the target named is T1, Muscarinic acetylcholine receptor M2 (Homo sapiens). Briefly: % receptor occupied at ED50 on guinea pig heart(atria rate). To be noted: Cavia porcellus; target entry is the homologue from another species.
The target in assay [10] is Muscarinic acetylcholine receptor M3 (Cavia porcellus) (UniProt Q8VH26). In words: Dissociation constant at muscarinic M3 receptors of guinea pig ileum. The class given is tissue-based.
The target in assay [11] is T1, Muscarinic acetylcholine receptor M2 (Homo sapiens). Briefly: Affinity for muscarinic receptors in guinea pig heart(atria rate) relative to muscarine. To be noted: Cavia porcellus; target entry is the homologue from another species.
Assay [12] shares this target. Briefly: Potency at cardiac M2 receptors mediating bradycardia to decrease the heart rate in pithed rat. Type of assay: functional, tissue-based. An outline of the steps:
as §1

Assay [13] concerns the target Muscarinic acetylcholine receptor M3 (Cavia porcellus) (UniProt Q8VH26). Briefly: % receptor occupied at ED50 on guinea pig bladder.
The target of assay [14] is T1, Muscarinic acetylcholine receptor M2 (Homo sapiens). In words: Affinity for muscarinic receptors in guinea pig heart(atria force) relative to muscarine. To be noted: Cavia porcellus; target entry is the homologue from another species.
The target is the same in assay [15]. In words: Efficacy for muscarinic receptors in guinea pig heart(atria rate) relative to muscarine. Type of assay: functional. To be noted: Cavia porcellus; target entry is the homologue from another species.
For assay [16] the target is unchanged. In words: Dissociation constant at guinea pig heart(atria rate). To be noted: Cavia porcellus; target entry is the homologue from another species. Type of assay: functional.
Assay [17] has the same target. In words: % receptor occupied at ED50 on guinea pig heart(atria force). The note with it: Cavia porcellus; target entry is the homologue from another species.
Assay [18] has the same target. In words: In vitro potency at muscarinic M2 receptors of guinea pig heart(atria rate). Type of assay: functional. The note with it: Cavia porcellus; target entry is the homologue from another species.
For assay [19] the target is unchanged. In words: Efficacy for muscarinic receptors in guinea pig heart(atria force relative to muscarine. Type of assay: functional. To be noted: Cavia porcellus; target entry is the homologue from another species.
Assay [20] has the same target. Briefly: Dissociation constant at guinea pig heart(atria force). The class given is functional. To be noted: Cavia porcellus; target entry is the homologue from another species.
The target of assay [21] is Muscarinic acetylcholine receptor M3 (Cavia porcellus) (UniProt Q8VH26). Briefly: In vitro potency at muscarinic M3 receptors of guinea pig ileum relative to muscarine.. Type of assay: functional, tissue-based.
Assay [22] has the same target. Briefly: Efficacy for muscarinic receptors in guinea pig bladder relative to muscarine. The class given is functional.
The target is the same in assay [23]. In words: % receptor occupied at ED50 on guinea pig ileum. Type of assay: tissue-based.
For assay [24] the target is unchanged. Briefly: Efficacy for muscarinic receptors in guinea pig ileum relative to muscarine. The class given is functional, tissue-based.
Assay [25] has the same target. In words: Affinity for muscarinic receptors in guinea pig ileum relative to muscarine. Type of assay: tissue-based.
Assay [26] has the same target. In words: % muscarinic acetylcholine receptor M3 occupied at ED50 on guinea pig ileum. The class given is tissue-based.
The target is the same in assay [27]. The note with it: Ileum.
The target is the same in assay [28]. The note with it: Ileum. The source holds these as a separate data set.
The target is the same in assay [29]. In words: % muscarinic acetylcholine receptor M3 occupied at ED50 on guinea pig bladder.
For assay [30] the target is unchanged. The note with it: Ileum. This is another data set of the same source.

Each structure is given as a SMILES string.

Chain of Muscarinic acetylcholine receptor M3 (Cavia porcellus) (Q8VH26 1-587): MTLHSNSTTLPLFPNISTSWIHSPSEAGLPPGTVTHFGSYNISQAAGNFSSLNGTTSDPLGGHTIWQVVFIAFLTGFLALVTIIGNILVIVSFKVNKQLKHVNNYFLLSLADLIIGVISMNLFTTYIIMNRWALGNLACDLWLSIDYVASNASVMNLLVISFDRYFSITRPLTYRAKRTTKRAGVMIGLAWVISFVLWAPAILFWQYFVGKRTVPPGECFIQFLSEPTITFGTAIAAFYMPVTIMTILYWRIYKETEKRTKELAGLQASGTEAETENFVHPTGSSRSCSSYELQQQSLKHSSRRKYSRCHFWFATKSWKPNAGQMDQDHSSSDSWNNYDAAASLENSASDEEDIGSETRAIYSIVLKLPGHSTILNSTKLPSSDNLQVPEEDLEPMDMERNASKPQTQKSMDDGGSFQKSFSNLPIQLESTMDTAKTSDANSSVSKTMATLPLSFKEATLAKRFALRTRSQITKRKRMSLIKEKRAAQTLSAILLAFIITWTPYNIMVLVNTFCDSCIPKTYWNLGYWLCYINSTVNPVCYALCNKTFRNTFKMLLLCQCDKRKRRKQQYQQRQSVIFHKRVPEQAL

With `C[C@@H]1O[C@H](C[N+](C)(C)C)C[C@@H]1F`, the -Log ED50 amounted to 5.02 in assay [1], 4.43 in assay [3] and 3.74 in assay [4]. Further, the Intrinsic activity in assay [2] and in assay [5] was 0.76 each time.

A word on the ED50: it is the midpoint of the dose-response relation. For the compound `C[C@@H]1O[C@H](C[N+](C)(C)C)C[C@H]1F`, the figures for the ED50 in assay [6] and in [12] were 0.0045 mg/kg and 0.0235 mg/kg, respectively. For the same compound, the Relative affinity in assay [7] stood at 0.59; in assay [11], 14.5; in [14], 0.93; in assay [25], 0.59. In addition, the -Log KD stood at 4.39 in assay [8], 5.72 in assay [10], 5.77 in assay [16] and 4.67 in assay [20]. Further, the Receptor occupied in assay [9] was 7.36%; in assay [13], 5.11%; in assay [17], 0.86%; in assay [23] it was 2.24%. Further, the PD2 in [1] came out at 7.36; in [3], 6.73; in assay [4], 5.66. Further, the Relative efficacy in assay [15] worked out at 0.21; in assay [19], 1.17; in [22] it was 1.54; in assay [24], 2.96. Further, the Intrinsic activity in [2] is 0.98; in [21] it was 0.95; in assay [5], 0.88. In addition, in [18], the -Log ED50 stood at 6.87.

On to `C[C@@H]1O[C@H](C[N+](C)(C)C)C[C@H]1O` (racemic), for which the Receptor occupied came to 6.62% in [26] and 7.85% in [29]. In assay [27], this compound displayed a -Log KD of 5.95. In addition, the values for the PD2 in assay [28] and in assay [30] were 7.1 and 5.69, respectively.

Take `C[C@@H]1O[C@@H](C[N+](C)(C)C)C[C@@H]1F`: the -Log ED50 in [1] amounted to 4.64; in [3] it was 4.07; in assay [4], 3.92. Besides, the Intrinsic activity was found to be 0.72 in assay [2] and 0.52 in assay [5].

As to `C[C@@H]1O[C@@H](C[N+](C)(C)C)C[C@H]1F`, the -Log ED50 was 5.93 in assay [1], 5.59 in [3] and 4.45 in assay [4]. The Intrinsic activity was determined as 0.97 in [2] and 0.74 in assay [5].
